According to ChEMBL document CHEMBL3632560, “1,4-Oxazine β-Secretase 1 (BACE1) Inhibitors: From Hit Generation to Orally Bioavailable Brain Penetrant Leads” (J Med Chem, 2015):

Legend:
[1] = Dissociation constant, pKa of the compound by potentiometric titration assay; type: physicochemical
[2] = Drug metabolism in human liver microsomes at 1 uM after 15 min by HPLC-MS/MS analysis; type: ADME; conditions: read-out: Drug metabolism
[3] = Drug metabolism in mouse liver microsomes at 1 uM after 15 min by HPLC-MS/MS analysis; type: ADME; conditions: read-out: Drug metabolism
[4] = Distribution coefficient, logD of the compound by chromatography; type: physicochemical; conditions: octanol/water
[5] = Ratio of drug level in brain to plasma of pathogen free CD1 Swiss mouse at 10 mg/kg, po; type: ADME, organism-based
Summary of the method: (§1)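 Fasted male CD1 Swiss SPF mice dosed 10 mg/kg p.o. (n=6) in 20% HPβCD at pH 3.9 or 20% SBEβCD at pH 3.5. Plasma and brain taken at 2, 4 and 7 h. One hemisphere used for drug bioanalysis; the other was homogenized for Aβ42 and Aβ total by sandwich immunoassay. Kp calculated from AUC0-last.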

[6] = Drug uptake in pathogen free CD1 Swiss mouse brain at 10 mg/kg, po after 4 hrs; type: ADME, organism-based; conditions: read-out: Drug uptake; summary of the method: as §1
[7] = Drug metabolism in dog liver microsomes at 1 uM after 15 min by HPLC-MS/MS analysis; type: ADME, Canis lupus familiaris; conditions: read-out: Drug metabolism
Summary of the method: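 Final solvent 0.01% DMSO and 0.5% acetonitrile. Reaction started with NADPH and quenched with acetonitrile at 15 min. Percent metabolized is parent loss measured by HPLC-MS/MS.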

[8] = Tmax in Beagle dog at 2.5 mg/kg, po; type: ADME, organism-based, Canis lupus familiaris; conditions: in vivo
Summary of the method: (§2)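 Fasted Beagle dogs, 2 male and 2 female per dose group, given doses from 0.08 to 10 mg/kg in 20% HPβCD at pH 3.5. Plasma drug levels followed over time to give Cmax, Tmax and T½. CSF Aβ42 measured by MesoScale electrochemiluminescence for up to 50 h after dosing.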

[9] = Elimination half-life in Beagle dog at 2.5 mg/kg, po; type: ADME, organism-based, Canis lupus familiaris; conditions: in vivo, read-out: beta t1/2 (converted); summary of the method: as §2
[10] = Cmax in Beagle dog at 2.5 mg/kg, po; type: ADME, organism-based, Canis lupus familiaris; set-up: dose 2.5 mg/kg, route oral; conditions: in vivo; summary of the method: as §2
MDR1 (human) = test: Apparent permeability across apical to basolateral side in pig LLC cells transfected with human MDR1 at 5 uM by HPLC-MS/MS analysis; type: ADME, cell-based, Sus scrofa; conditions: LLC-PK1

Structure (SMILES)	pKa [1]	metabolised at 0.25 h, 1 µM [2] [%]	metabolised at 0.25 h, 1 µM [3] [%]	also measured
COc1cnc(C(=O)Nc2ccc(F)c([C@@]3(C)N=C(N)CO[C@H]3F)c2)cn1	7.6	–	–	–
CC1(c2ccccc2)COCC(N)=N1 (stereo not drawn)	9.8	–	–	–
COc1cnc(C(=O)Nc2ccc(F)c([C@@]3(C4CC4)N=C(N)CO[C@@H]3F)c2)cn1	7.8	–	–	–
COc1cnc(C(=O)Nc2ccc(F)c([C@@]3(C)N=C(N)CO[C@@]3(F)C(F)(F)F)c2)cn1	6.8	–	–	chromatographic logD [4]: 3.43
C[C@@]1(c2cccc(NC(=O)c3ccc(Cl)cn3)c2)COCC(N)=N1	9.6	0	6	–
COc1cnc(C(=O)Nc2cc([C@@]3(C)N=C(N)CO[C@@H]3F)ccn2)cn1 (racemic)	2.8	–	–	–
COc1cnc(C(=O)Nc2ccc(F)c([C@@]3(C)N=C(N)CO[C@]3(F)C(F)(F)F)c2)cn1	6.9	–	–	–
COc1cnc(C(=O)Nc2ccc(F)c([C@]3(C)COCC(N)=N3)c2)cn1	9	1	6	Papp A→B at 5 µM (MDR1 (human)): 3.7 ×10⁻⁶ cm/s
COc1cnc(C(=O)Nc2ccnc([C@@]3(C)N=C(N)CO[C@@H]3F)c2)cn1 (racemic)	2.6	–	–	–

Continued, in another order:

pKa [1]	metabolised at 0.25 h, 1 µM [2] [%]	metabolised at 0.25 h, 1 µM [3] [%]	Structure (SMILES)	also measured
7.8	31	3	COc1cnc(C(=O)Nc2ccc(F)c([C@@]3(C)N=C(N)CO[C@@H]3F)c2)cn1	chromatographic logD [4]: 2.04; Kp [5]: 0.65; concentration at 4 h [6]: 195 ng/g; metabolised at 0.25 h, 1 µM [7]: 70%
7.9	0	2	C[C@]1(c2cc(NC(=O)c3ccc(C#N)cn3)ccc2F)N=C(N)CO[C@@H]1F	Tmax [8]: 2.5 h; half-life [9]: 25 h; Kp [5]: 0.33; Cmax [10]: 571 ng/mL; concentration at 4 h [6]: 98 ng/g; metabolised at 0.25 h, 1 µM [7]: 0%
8	–	–	C[C@]1(c2cc(N)ccc2F)N=C(N)CO[C@H]1C(F)(F)F	–
7.4	16	98	Cc1cc(Cl)cnc1C(=O)Nc1ccc(F)c([C@@]2(C)N=C(N)CO[C@@H]2F)c1	Papp A→B at 5 µM (MDR1 (human)): 9.3 ×10⁻⁶ cm/s; metabolised at 0.25 h, 1 µM [7]: 21%
8.1	–	–	C[C@]1(c2cc(N)ccc2F)N=C(N)CO[C@@H]1F	–
7.9	0	17	C[C@]1(c2cc(NC(=O)c3ccc(Cl)cn3)ccc2F)N=C(N)CO[C@@H]1F	Papp A→B at 5 µM (MDR1 (human)): 8.5 ×10⁻⁶ cm/s; metabolised at 0.25 h, 1 µM [7]: 7%
